The source of these data is ChEMBL document CHEMBL1131058, “Studies on quinazolines and 1,2,4-benzothiadiazine 1,1-dioxides. 8.1, 2 synthesis and pharmacological evaluation of tricyclic fused quinazolines and 1,2,4-benzothiadiazine 1,1-dioxides as potential alpha1-adrenoceptor antagonists” (J Med Chem, 1998).

Test [1] concerns the target T1, D(2) dopamine receptor (Homo sapiens, UniProt P14416). The test is described as follows: Compound is evaluated for binding affinity towards recombinant human Dopamine receptor D2 using [3H]spiperone in CHO cells. The class given is cell-based. Put shortly: (§1)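 Contract radioligand competition binding. Sources: 5-HT1 and 5-HT1A in rat brain cortex; 5-HT2 and σ2 in rat brain; σ in guinea pig brain; D2, rhD2 and rhD3 in CHO cells with [³H]spiperone; H1 in guinea pig lung with [³H]pyrilamine. Inhibition constants reported; no constant given where inhibition at 10 µM was below 50%.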

Test [2] concerns the target T2, Alpha-2B adrenergic receptor (Homo sapiens, UniProt P18089).
T2 sequence (P18089 whole entry): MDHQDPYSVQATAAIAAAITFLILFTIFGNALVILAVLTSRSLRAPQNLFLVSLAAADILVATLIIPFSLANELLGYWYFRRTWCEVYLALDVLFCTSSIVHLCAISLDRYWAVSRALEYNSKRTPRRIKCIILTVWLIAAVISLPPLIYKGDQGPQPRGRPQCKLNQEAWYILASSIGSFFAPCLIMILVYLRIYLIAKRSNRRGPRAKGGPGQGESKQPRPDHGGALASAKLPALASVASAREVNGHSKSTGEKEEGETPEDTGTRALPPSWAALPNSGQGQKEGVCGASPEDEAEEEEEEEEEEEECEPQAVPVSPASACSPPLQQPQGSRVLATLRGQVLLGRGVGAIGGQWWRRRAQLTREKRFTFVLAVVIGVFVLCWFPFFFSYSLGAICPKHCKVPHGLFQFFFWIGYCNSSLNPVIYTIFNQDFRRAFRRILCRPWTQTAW
The test is described as follows: Compound is evaluated for binding affinity towards Alpha-2B adrenergic receptor using [3H]yohimbine.

Test [3] addresses T3, Alpha-2A adrenergic receptor (Homo sapiens, UniProt P08913).
T3 sequence (P08913 whole entry): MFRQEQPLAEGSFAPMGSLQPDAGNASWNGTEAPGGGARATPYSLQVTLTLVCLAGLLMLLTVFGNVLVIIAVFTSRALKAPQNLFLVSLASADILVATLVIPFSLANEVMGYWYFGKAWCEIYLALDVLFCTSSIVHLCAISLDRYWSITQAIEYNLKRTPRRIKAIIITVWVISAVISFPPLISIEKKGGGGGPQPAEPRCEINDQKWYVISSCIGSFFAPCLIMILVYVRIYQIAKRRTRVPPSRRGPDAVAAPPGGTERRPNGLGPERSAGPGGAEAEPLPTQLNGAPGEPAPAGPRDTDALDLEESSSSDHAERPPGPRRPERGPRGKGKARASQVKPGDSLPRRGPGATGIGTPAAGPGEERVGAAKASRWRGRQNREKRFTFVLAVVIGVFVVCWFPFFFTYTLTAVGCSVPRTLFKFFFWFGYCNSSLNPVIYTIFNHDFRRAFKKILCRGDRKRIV
Briefly: Compound is evaluated for binding affinity towards Alpha-2A adrenergic receptor using [3H]MK912.

The target of test [4] is T4, D(3) dopamine receptor (Homo sapiens, UniProt P35462). The test is described as follows: Compound is evaluated for binding affinity towards recombinant human Dopamine receptor D3 using [3H]spiperone in CHO cells at 10 uM. The class given is cell-based. The procedure, abridged:
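Single-concentration screen at 10 µM in contract radioligand binding assays. Records whether inhibition of specific radioligand binding stayed below 50%.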

The target of test [5] is Serotonin 2 (5-HT2) receptor (Rattus norvegicus, UniProt P30994+P08909+P14842). Briefly: Compound is evaluated for binding affinity towards 5-hydroxytryptamine 2 receptor using [3H]ketanserin in rat brain. The class given is tissue-based. The procedure, abridged: as §1
Test [6] has as its target Serotonin 1 (5-HT1) receptor (Rattus norvegicus, UniProt P28564+P30940+P19327+P28565). The test is described as follows: Compound is evaluated for binding affinity towards 5-hydroxytryptamine 1 receptor using [3H]5-HT in rat brain cortex. The class given is tissue-based. The procedure, abridged:
as §1

The target in test [7] is Sigma 2 receptor. Briefly: (§2) Binding affinity towards Sigma 2 receptor using [3H]ifenprodil in rat brain. Format: tissue-based. Put shortly: as §1
The target in test [8] is Histamine H1 receptor (Cavia porcellus, UniProt P31389). The test is described as follows: Compound is evaluated for binding affinity towards Histamine H1 receptor using [3H]pyrilamine in guinea pig lung. The class given is tissue-based. Put shortly:
as §1

Test [9] addresses T5, 5-hydroxytryptamine receptor 1A (Rattus norvegicus, UniProt P19327).
T5 sequence (P19327 whole entry): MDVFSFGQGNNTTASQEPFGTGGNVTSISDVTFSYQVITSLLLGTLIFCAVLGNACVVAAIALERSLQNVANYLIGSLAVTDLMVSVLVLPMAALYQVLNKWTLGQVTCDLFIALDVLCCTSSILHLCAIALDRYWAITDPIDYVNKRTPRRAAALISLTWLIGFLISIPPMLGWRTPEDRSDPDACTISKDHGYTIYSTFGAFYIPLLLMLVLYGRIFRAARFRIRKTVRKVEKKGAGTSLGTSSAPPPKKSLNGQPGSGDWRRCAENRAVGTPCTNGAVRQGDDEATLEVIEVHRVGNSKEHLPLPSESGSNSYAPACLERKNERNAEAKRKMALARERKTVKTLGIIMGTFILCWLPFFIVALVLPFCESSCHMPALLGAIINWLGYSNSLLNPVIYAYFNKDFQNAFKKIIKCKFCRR
Briefly: Compound is evaluated for binding affinity towards 5-hydroxytryptamine 1A receptor using [3H]-8-OH- -DPAT in rat brain cortex. The class given is tissue-based. The procedure, abridged: as §1

The target of test [10] is Sodium channel alpha subunits; brain (Types I, II, III) (Rattus norvegicus, UniProt P04775+P04774+P08104). Briefly: Displacement of [3H]batrachotoxin from rat brain sodium channel. The class given is tissue-based. The procedure, abridged:
(§3)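 Radioligand competition binding was done by an outside contract lab (Pan Lab). Inhibition constants (Ki) were derived from displacement of the stated tritiated ligand. Each compound was tested at 10 µM. Where inhibition at that concentration stayed below 50%, no Ki was reported.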
(In general: Displacement assays read how much labelled ligand stays bound in the presence of the test substance.)

Test [11] in a line: Selectivity ratio for binding affinity towards alpha2 and alpha-1 adrenoceptors. The procedure, abridged: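 Ratio of α2 Ki ([³H]clonidine binding) to α1 Ki ([³H]prazosin binding), both measured in rat cortical membrane competition assays.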
Test [12] has as its target T6, Alpha-1B adrenergic receptor (Rattus norvegicus, UniProt P15823).
T6 sequence (P15823 whole entry): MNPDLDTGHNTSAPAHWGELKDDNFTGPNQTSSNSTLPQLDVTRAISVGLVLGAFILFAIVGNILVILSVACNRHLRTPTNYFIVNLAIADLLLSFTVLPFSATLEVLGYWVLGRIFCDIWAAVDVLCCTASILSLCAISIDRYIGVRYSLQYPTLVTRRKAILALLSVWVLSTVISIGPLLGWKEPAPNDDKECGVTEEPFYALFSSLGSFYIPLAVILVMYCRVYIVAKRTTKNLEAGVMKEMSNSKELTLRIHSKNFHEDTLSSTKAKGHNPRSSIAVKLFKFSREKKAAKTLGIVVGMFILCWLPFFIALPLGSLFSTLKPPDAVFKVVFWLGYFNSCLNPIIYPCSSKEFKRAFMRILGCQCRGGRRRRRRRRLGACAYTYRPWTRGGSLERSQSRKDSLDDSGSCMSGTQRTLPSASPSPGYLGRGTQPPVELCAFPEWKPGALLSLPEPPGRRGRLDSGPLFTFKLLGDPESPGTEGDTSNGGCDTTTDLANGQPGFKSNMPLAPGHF
Briefly: Displacement of [3H]prazosin from Alpha-1B adrenergic receptor of rat liver membrane. Put shortly:
(§4)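 Triplicate competition binding against 0.2-0.25 nM [³H]prazosin in Tris buffer pH 7.4, 30 min at room temperature. Competitor range 0.1-200 nM. Nonspecific binding defined with 10 µM phentolamine. Reaction stopped by GF/B filtration with two cold Tris washes. Membrane protein 300-400 µg per assay. Ki calculated from the data; mean ± SEM of 3-6 experiments.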

The target in test [13] is T1, D(2) dopamine receptor. The test is described as follows: Compound is evaluated for binding affinity towards Dopamine receptor D2 using [3H]spiperone in CHO cells at 10 uM. The class given is cell-based.
Test [14] addresses T7, Alpha-1A adrenergic receptor (Rattus norvegicus, UniProt P43140).
T7 sequence (P43140 whole entry): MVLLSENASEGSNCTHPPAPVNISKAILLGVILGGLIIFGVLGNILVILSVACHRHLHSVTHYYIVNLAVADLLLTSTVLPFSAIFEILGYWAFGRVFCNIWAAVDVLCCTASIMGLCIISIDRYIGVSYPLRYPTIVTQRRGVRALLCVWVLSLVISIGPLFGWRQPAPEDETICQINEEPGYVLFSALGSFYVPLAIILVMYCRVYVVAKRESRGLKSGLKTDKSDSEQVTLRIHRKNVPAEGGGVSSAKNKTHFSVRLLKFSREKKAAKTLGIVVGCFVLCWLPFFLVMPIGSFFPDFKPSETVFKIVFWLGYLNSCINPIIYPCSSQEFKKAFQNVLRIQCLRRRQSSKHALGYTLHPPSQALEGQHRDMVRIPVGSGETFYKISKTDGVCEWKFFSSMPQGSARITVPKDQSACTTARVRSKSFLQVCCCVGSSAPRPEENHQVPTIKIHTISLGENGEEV
The test is described as follows: Displacement of [3H]prazosin from Alpha-1A adrenergic receptor of rat submaxillary gland membranes. The class given is cell membranes, Membrane. Put shortly: as §4

For test [15], the target named is T4, D(3) dopamine receptor. Briefly: Compound is evaluated for binding affinity towards recombinant human Dopamine receptor D3 using [3H]spiperone in CHO cells. Format: cell-based. Put shortly:
as §1

The target in test [16] is Alpha-2A adrenergic receptor (Homo sapiens) (UniProt P08913). Briefly: Compound is evaluated for binding affinity towards Alpha-2A adrenergic receptor using [3H]MK912 at 10 uM.
The target in test [17] is Alpha-2B adrenergic receptor (Homo sapiens) (UniProt P18089). The test is described as follows: Compound is evaluated for binding affinity towards Alpha-2B adrenergic receptor using [3H]yohimbine at 10 uM.
Test [18] addresses Sodium channel alpha subunits; brain (Types I, II, III) (Rattus norvegicus) (UniProt P04775+P04774+P08104). The test is described as follows: Displacement of [3H]batrachotoxin from rat brain sodium channel at 10 uM. Format: tissue-based. The procedure, abridged: as §3
The target in test [19] is Serotonin 1 (5-HT1) receptor (Rattus norvegicus) (UniProt P28564+P30940+P19327+P28565). Briefly: Compound is evaluated for binding affinity towards 5-hydroxytryptamine 1 receptor using [3H]5-HT in rat brain cortex at 10 uM. The class given is tissue-based. The procedure, abridged:
as §3

Test [20] concerns Sigma 2 receptor. Described as §2. The class given is tissue-based. The settings on record: concentration not given here. Put shortly:
as §3

Test [21] concerns the target T1, D(2) dopamine receptor. The test is described as follows: Compound is evaluated for binding affinity towards Dopamine receptor D2 using [3H]spiperone in CHO cells. The class given is cell-based. The procedure, abridged: as §1

T1 sequence (P14416 whole entry): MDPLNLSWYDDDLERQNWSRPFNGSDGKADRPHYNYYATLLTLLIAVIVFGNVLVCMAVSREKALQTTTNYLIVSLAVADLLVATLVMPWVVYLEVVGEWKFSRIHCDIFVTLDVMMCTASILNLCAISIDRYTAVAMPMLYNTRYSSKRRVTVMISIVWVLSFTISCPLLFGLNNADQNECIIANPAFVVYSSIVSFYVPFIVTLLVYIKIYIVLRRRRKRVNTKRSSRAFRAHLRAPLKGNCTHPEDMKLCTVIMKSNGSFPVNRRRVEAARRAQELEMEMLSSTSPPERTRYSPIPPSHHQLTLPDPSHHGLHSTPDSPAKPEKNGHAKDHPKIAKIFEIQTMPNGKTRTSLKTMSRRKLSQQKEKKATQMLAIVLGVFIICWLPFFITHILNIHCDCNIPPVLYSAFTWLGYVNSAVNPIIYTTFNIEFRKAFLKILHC
T4 sequence (P35462 whole entry): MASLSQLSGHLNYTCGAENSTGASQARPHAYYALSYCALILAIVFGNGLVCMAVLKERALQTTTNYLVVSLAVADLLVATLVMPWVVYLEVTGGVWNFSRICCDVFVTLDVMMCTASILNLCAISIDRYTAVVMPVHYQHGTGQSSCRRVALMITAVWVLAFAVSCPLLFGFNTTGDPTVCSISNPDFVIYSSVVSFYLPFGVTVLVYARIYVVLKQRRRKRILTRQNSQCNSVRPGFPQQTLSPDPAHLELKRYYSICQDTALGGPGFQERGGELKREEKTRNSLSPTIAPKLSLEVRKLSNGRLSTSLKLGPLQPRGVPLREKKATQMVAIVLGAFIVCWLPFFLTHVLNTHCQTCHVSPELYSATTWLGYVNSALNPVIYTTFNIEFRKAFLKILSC
Sequence of Histamine H1 receptor (P31389 whole entry): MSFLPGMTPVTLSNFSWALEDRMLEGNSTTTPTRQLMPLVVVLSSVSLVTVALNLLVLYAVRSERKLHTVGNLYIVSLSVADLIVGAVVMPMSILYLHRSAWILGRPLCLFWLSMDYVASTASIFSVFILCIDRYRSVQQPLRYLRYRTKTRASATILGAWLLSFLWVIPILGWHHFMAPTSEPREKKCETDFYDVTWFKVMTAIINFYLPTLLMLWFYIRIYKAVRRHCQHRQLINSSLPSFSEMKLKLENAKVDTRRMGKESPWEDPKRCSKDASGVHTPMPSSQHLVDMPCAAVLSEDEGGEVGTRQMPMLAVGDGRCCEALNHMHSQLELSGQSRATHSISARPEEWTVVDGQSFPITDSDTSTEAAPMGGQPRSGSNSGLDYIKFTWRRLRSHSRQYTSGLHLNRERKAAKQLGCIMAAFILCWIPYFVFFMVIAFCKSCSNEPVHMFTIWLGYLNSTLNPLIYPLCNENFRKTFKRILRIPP

In the case of `COc1ccccc1N1CCN(CCn2c(=O)[nH]c3ccccc3c2=O)CC1`, the inhibitory constant (Ki) worked out at 0.132 µM in test [1]; 0.056 µM in test [2]; 1.81 µM in test [3]; 0.073 µM in test [4]; 0.18 µM in test [5]; 1.51 µM in test [6]. Besides, the Ki was 2.5 µM in test [7]; 0.685 µM in [8]; 0.016 µM in [9]; 3.68 µM in test [10]; 0.0011 µM in [12]; 0.032 µM in test [13]. This molecule came in with an inhibition constant (Ki) in test [14] of 0.0005 µM. Moreover, the Ratio in [11] came out at 6400.
Turning to `COc1ccccc1N1CCN(CC2CN=C3c4ccccc4NC(=O)N32)CC1` (stereo not drawn), the inhibition constant Ki turned out to be 0.985 µM in test [15]; 0.239 µM in test [1]; 0.377 µM in [5]; 0.158 µM in [21]; 2.32 µM in test [8]; 0.155 µM in [9]. Also, the values for the inhibition constant (Ki) in [12] and in test [14] were 0.00067 µM and 0.00026 µM, respectively. The inhibition in test [16], in test [17], in test [18], in test [19] and in test [20] was less than 50% each time. For the same molecule, the Ratio in [11] is 2820.

By Ki is commonly meant the equilibrium dissociation constant of an inhibitor or competing ligand from its target. In general, inhibition refers to the drop in the measured response relative to a control, in per cent. Read a low inhibition as a weak effect.
